Results as given in ChEMBL document CHEMBL4007456, “Heterocyclyl Tetracyclines. 1. 7-Trifluoromethyl-8-Pyrrolidinyltetracyclines: Potent, Broad Spectrum Antibacterial Agents with Enhanced Activity against Pseudomonas aeruginosa” (2017).
Converted amounts (≈) assume the structure as drawn.

System: Klebsiella pneumoniae
Assay: Antibacterial activity against gram-negative Klebsiella pneumoniae KP153 harboring tet(A) by CLSI method
Type: functional
How it was run: (§1)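 CLSI broth microdilution MIC in fresh cation-adjusted Mueller Hinton broth, supplemented with defibrinated horse blood where appropriate. Compounds serially diluted in sterile deionized water. Runs accepted when comparator antibiotics against ATCC quality-control strains fell within recommended ranges.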

Compound | MIC
CN1CCCCC1c1cc(O)c2c(c1Cl)C[C@H]1C[C@H]3[C@H](N(C)C)C(O)=C(C(N)=O)C(=O)[C@@]3(O)C(O)=C1C2=O (some centres undefined) | 1 µg/mL (≈ 1.83 µM)
CN(C)[C@@H]1C(O)=C(C(N)=O)C(=O)[C@@]2(O)C(O)=C3C(=O)c4c(O)cc(-c5ccncc5)c(Cl)c4C[C@H]3C[C@@H]12 | > 32 µg/mL

System: Klebsiella pneumoniae
Assay: Antibacterial activity against gram-negative Klebsiella pneumoniae KP194 by CLSI method
Type: functional
How it was run: (§2)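 Broth microdilution MIC per CLSI in cation-adjusted Mueller Hinton broth, prepared fresh and held at 4 °C. Defibrinated horse blood added where appropriate. Compounds serially diluted in sterile deionized water. Strains from ATCC unless otherwise noted. Runs accepted when comparator antibiotics fell within QC ranges for ATCC quality control strains.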

Compound | MIC
CN1CCCCC1c1cc(O)c2c(c1Cl)C[C@H]1C[C@H]3[C@H](N(C)C)C(O)=C(C(N)=O)C(=O)[C@@]3(O)C(O)=C1C2=O (some centres undefined) | 16 µg/mL (≈ 29.3 µM)

System: Proteus mirabilis
Assay: Antibacterial activity against gram-negative Proteus mirabilis PM122 by CLSI method
Type: functional
How it was run: (§3)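 Defibrinated horse blood added where appropriate. Compounds serially diluted in sterile deionized water. Strains from ATCC unless otherwise noted. Runs accepted when comparator antibiotics fell within QC ranges for ATCC quality control strains.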

Compound | MIC
CN1CCCCC1c1cc(O)c2c(c1Cl)C[C@H]1C[C@H]3[C@H](N(C)C)C(O)=C(C(N)=O)C(=O)[C@@]3(O)C(O)=C1C2=O (some centres undefined) | 1 µg/mL (≈ 1.83 µM)
CN(C)[C@@H]1C(O)=C(C(N)=O)C(=O)[C@@]2(O)C(O)=C3C(=O)c4c(O)cc(-c5ccncc5)c(Cl)c4C[C@H]3C[C@@H]12 | 16 µg/mL (≈ 30.4 µM)

System: Pseudomonas aeruginosa
Assay: Antibacterial activity against gram-negative Pseudomonas aeruginosa PA169 by CLSI method
Type: functional
How it was run: as §3

Compound | MIC
CN1CCCCC1c1cc(O)c2c(c1Cl)C[C@H]1C[C@H]3[C@H](N(C)C)C(O)=C(C(N)=O)C(=O)[C@@]3(O)C(O)=C1C2=O (some centres undefined) | 32 µg/mL (≈ 58.6 µM)
CN(C)[C@@H]1C(O)=C(C(N)=O)C(=O)[C@@]2(O)C(O)=C3C(=O)c4c(O)cc(-c5ccncc5)c(Cl)c4C[C@H]3C[C@@H]12 | > 32 µg/mL

System: Acinetobacter baumannii
Assay: Antibacterial activity against gram-negative Acinetobacter baumannii AB250 by CLSI method
Type: functional
How it was run: as §2

Compound | MIC
CN1CCCCC1c1cc(O)c2c(c1Cl)C[C@H]1C[C@H]3[C@H](N(C)C)C(O)=C(C(N)=O)C(=O)[C@@]3(O)C(O)=C1C2=O (some centres undefined) | 2 µg/mL (≈ 3.66 µM)
CN(C)[C@@H]1C(O)=C(C(N)=O)C(=O)[C@@]2(O)C(O)=C3C(=O)c4c(O)cc(-c5ccncc5)c(Cl)c4C[C@H]3C[C@@H]12 | 2 µg/mL (≈ 3.8 µM)

System: Stenotrophomonas maltophilia
Assay: Antibacterial activity against gram-negative Stenotrophomonas maltophilia SM256 by CLSI method
Type: functional
How it was run: as §2

Compound | MIC
CN1CCCCC1c1cc(O)c2c(c1Cl)C[C@H]1C[C@H]3[C@H](N(C)C)C(O)=C(C(N)=O)C(=O)[C@@]3(O)C(O)=C1C2=O (some centres undefined) | 1 µg/mL (≈ 1.83 µM)
CN(C)[C@@H]1C(O)=C(C(N)=O)C(=O)[C@@]2(O)C(O)=C3C(=O)c4c(O)cc(-c5ccncc5)c(Cl)c4C[C@H]3C[C@@H]12 | 2 µg/mL (≈ 3.8 µM)

System: Burkholderia cenocepacia
Assay: Antibacterial activity against gram-negative Burkholderia cenocepacia BC240 by CLSI method
Type: functional
How it was run: as §3

Compound | MIC
CN1CCCCC1c1cc(O)c2c(c1Cl)C[C@H]1C[C@H]3[C@H](N(C)C)C(O)=C(C(N)=O)C(=O)[C@@]3(O)C(O)=C1C2=O (some centres undefined) | 8 µg/mL (≈ 14.7 µM)
CN(C)[C@@H]1C(O)=C(C(N)=O)C(=O)[C@@]2(O)C(O)=C3C(=O)c4c(O)cc(-c5ccncc5)c(Cl)c4C[C@H]3C[C@@H]12 | 8 µg/mL (≈ 15.2 µM)

System: Staphylococcus aureus
Assay: Antibacterial activity against gram-positive Staphylococcus aureus SA101 by CLSI method
Type: functional
How it was run: as §2

Compound | MIC
CN1CCCCC1c1cc(O)c2c(c1Cl)C[C@H]1C[C@H]3[C@H](N(C)C)C(O)=C(C(N)=O)C(=O)[C@@]3(O)C(O)=C1C2=O (some centres undefined) | 0.25 µg/mL (≈ 0.458 µM)
CN(C)[C@@H]1C(O)=C(C(N)=O)C(=O)[C@@]2(O)C(O)=C3C(=O)c4c(O)cc(-c5ccncc5)c(Cl)c4C[C@H]3C[C@@H]12 | 0.125 µg/mL (≈ 0.238 µM)

System: Staphylococcus aureus
Assay: Antibacterial activity against gram-positive Staphylococcus aureus SA161 harboring tet(M) by CLSI method
Type: functional
How it was run: as §1

Compound | MIC
CN1CCCCC1c1cc(O)c2c(c1Cl)C[C@H]1C[C@H]3[C@H](N(C)C)C(O)=C(C(N)=O)C(=O)[C@@]3(O)C(O)=C1C2=O (some centres undefined) | 4 µg/mL (≈ 7.33 µM)
CN(C)[C@@H]1C(O)=C(C(N)=O)C(=O)[C@@]2(O)C(O)=C3C(=O)c4c(O)cc(-c5ccncc5)c(Cl)c4C[C@H]3C[C@@H]12 | 0.5 µg/mL (≈ 0.951 µM)

System: Staphylococcus aureus
Assay: Antibacterial activity against gram-positive Staphylococcus aureus SA158 harboring tet(K) by CLSI method
Type: functional
How it was run: as §1

Compound | MIC
CN1CCCCC1c1cc(O)c2c(c1Cl)C[C@H]1C[C@H]3[C@H](N(C)C)C(O)=C(C(N)=O)C(=O)[C@@]3(O)C(O)=C1C2=O (some centres undefined) | 0.0313 µg/mL (≈ 0.0573 µM)
CN(C)[C@@H]1C(O)=C(C(N)=O)C(=O)[C@@]2(O)C(O)=C3C(=O)c4c(O)cc(-c5ccncc5)c(Cl)c4C[C@H]3C[C@@H]12 | 0.125 µg/mL (≈ 0.238 µM)

System: Enterococcus faecalis
Assay: Antibacterial activity against gram-positive Enterococcus faecalis EF159 harboring tet(M) by CLSI method
Type: functional
How it was run: as §1

Compound | MIC
CN1CCCCC1c1cc(O)c2c(c1Cl)C[C@H]1C[C@H]3[C@H](N(C)C)C(O)=C(C(N)=O)C(=O)[C@@]3(O)C(O)=C1C2=O (some centres undefined) | 2 µg/mL (≈ 3.66 µM)
CN(C)[C@@H]1C(O)=C(C(N)=O)C(=O)[C@@]2(O)C(O)=C3C(=O)c4c(O)cc(-c5ccncc5)c(Cl)c4C[C@H]3C[C@@H]12 | 0.5 µg/mL (≈ 0.951 µM)

System: Streptococcus pneumoniae
Assay: Antibacterial activity against gram-positive Streptococcus pneumoniae SP160 harboring tet(M) by CLSI method
Type: functional
How it was run: as §1

Compound | MIC
CN1CCCCC1c1cc(O)c2c(c1Cl)C[C@H]1C[C@H]3[C@H](N(C)C)C(O)=C(C(N)=O)C(=O)[C@@]3(O)C(O)=C1C2=O (some centres undefined) | 0.25 µg/mL (≈ 0.458 µM)
CN(C)[C@@H]1C(O)=C(C(N)=O)C(=O)[C@@]2(O)C(O)=C3C(=O)c4c(O)cc(-c5ccncc5)c(Cl)c4C[C@H]3C[C@@H]12 | 4 µg/mL (≈ 7.61 µM)

System: Streptococcus pneumoniae
Assay: Antibacterial activity against gram-positive Streptococcus pneumoniae SP193 by CLSI method
Type: functional
How it was run: as §2

Compound | MIC
CN1CCCCC1c1cc(O)c2c(c1Cl)C[C@H]1C[C@H]3[C@H](N(C)C)C(O)=C(C(N)=O)C(=O)[C@@]3(O)C(O)=C1C2=O (some centres undefined) | ≤ 0.0156 µg/mL
CN(C)[C@@H]1C(O)=C(C(N)=O)C(=O)[C@@]2(O)C(O)=C3C(=O)c4c(O)cc(-c5ccncc5)c(Cl)c4C[C@H]3C[C@@H]12 | 0.25 µg/mL (≈ 0.475 µM)

System: Escherichia coli
Assay: Antibacterial activity against gram-negative Escherichia coli EC107 by CLSI method
Type: functional
How it was run: as §2

Compound | MIC
CN1CCCCC1c1cc(O)c2c(c1Cl)C[C@H]1C[C@H]3[C@H](N(C)C)C(O)=C(C(N)=O)C(=O)[C@@]3(O)C(O)=C1C2=O (some centres undefined) | 0.125 µg/mL (≈ 0.229 µM)
CN(C)[C@@H]1C(O)=C(C(N)=O)C(=O)[C@@]2(O)C(O)=C3C(=O)c4c(O)cc(-c5ccncc5)c(Cl)c4C[C@H]3C[C@@H]12 | 2 µg/mL (≈ 3.8 µM)

System: Escherichia coli
Assay: Antibacterial activity against gram-negative Escherichia coli EC155 harboring tet(A) by CLSI method
Type: functional
How it was run: as §1

Compound | MIC
CN1CCCCC1c1cc(O)c2c(c1Cl)C[C@H]1C[C@H]3[C@H](N(C)C)C(O)=C(C(N)=O)C(=O)[C@@]3(O)C(O)=C1C2=O (some centres undefined) | 1 µg/mL (≈ 1.83 µM)
CN(C)[C@@H]1C(O)=C(C(N)=O)C(=O)[C@@]2(O)C(O)=C3C(=O)c4c(O)cc(-c5ccncc5)c(Cl)c4C[C@H]3C[C@@H]12 | > 32 µg/mL
